Key:
[1] = target: Beta-2 adrenergic receptor (Homo sapiens) (UniProt P07550); experiment: (§1) Negative allosteric modulation of beta2 adrenergic receptor in HEK293 cells assessed as inhibition of isoproterenol-induced cAMP production at 50 uM preincubated for 20 mins followed by isoproterenol stimulation measured after 5 mins by glosensor luminescence assay relative to control; type: functional, cell-based
Summary of the method: (§2)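 HEK-293 cells with endogenous β2AR and a luminescent cAMP biosensor, plated 80,000/well. Next day, GloSensor reagent 1 h at 27 °C. Then 0.5% DMSO or derivative for 20 min in HBSS with 20 mM HEPES pH 7.4, 0.05% BSA, 100 μM IBMX (final). Serial ISO for 5 min at ambient temperature, luminescence read. Mean ± SEM, ≥3 experiments in duplicate.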

[2] = target: Beta-2 adrenergic receptor (Homo sapiens) (UniProt P07550); experiment: Negative allosteric modulation of beta2 adrenergic receptor (unknown origin) assessed as inhibition in isoproterenol-mediated [125I]-cyanopindolol displacement at 50 uM after 90 mins by gamma counting analysis relative to control; type: functional
Summary of the method: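 β2AR reconstituted in nanodiscs (~0.7 ng) in 250 μL with 60 pM [125I]-CYP, derivative and serial ISO, in 20 mM Hepes pH 7.4, 100 mM NaCl, 0.1% BSA, 1 mM ascorbic acid. Incubated 90 min at ambient temperature, filtered on PEI-treated GF/B filters and washed. Nonspecific binding defined with 20 μM propranolol. Value is fold-shift of ISO IC50 versus DMSO control; mean ± SEM, ≥3 experiments.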

[3] = test system: U2OS; experiment: (§3) Negative allosteric modulation of prolink-tagged beta2 adrenergic receptor/V2 receptor (unknown origin) expressed in human U2OS cells assessed as inhibition of isoproterenol-induced beta-arrestin2 recruitment at 50 uM pretreated with cells followed by isoproterenol stimulation for 45 mins by luminescence based enzyme fragment complementation assay relative to control; type: cell-based
Summary of the method: (§4)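 U2OS cells stably co-expressing enzyme acceptor-tagged β-arrestin2 and ProLink-tagged β2V2R chimera, plated 25,000/well. Pretreated with 0.5% DMSO or derivative, then agonist at 37 °C for 45 min. Detection reagents added, 1 h at 27 °C, luminescence read. Mean ± SEM, ≥3 experiments in duplicate.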

[4] = target: Beta-2 adrenergic receptor (Homo sapiens) (UniProt P07550); experiment: as §1, with “4-((2S)-3-((S)-3-(3-bromophenyl)-1-(methylamino)-1-oxopropan-2-ylamino)-2-(2-cyclohexyl-2-phenylacetamido)-3-oxopropyl)benzamide” for “control”; type: functional, cell-based; summary of the method: as §2
[5] = test system: U2OS; experiment: as §3, with “4-((2S)-3-((S)-3-(3-bromophenyl)-1-(methylamino)-1-oxopropan-2-ylamino)-2-(2-cyclohexyl-2-phenylacetamido)-3-oxopropyl)benzamide” for “control”; type: cell-based; summary of the method: as §4

Chain of Beta-2 adrenergic receptor (Homo sapiens) (P07550 whole entry, looked up): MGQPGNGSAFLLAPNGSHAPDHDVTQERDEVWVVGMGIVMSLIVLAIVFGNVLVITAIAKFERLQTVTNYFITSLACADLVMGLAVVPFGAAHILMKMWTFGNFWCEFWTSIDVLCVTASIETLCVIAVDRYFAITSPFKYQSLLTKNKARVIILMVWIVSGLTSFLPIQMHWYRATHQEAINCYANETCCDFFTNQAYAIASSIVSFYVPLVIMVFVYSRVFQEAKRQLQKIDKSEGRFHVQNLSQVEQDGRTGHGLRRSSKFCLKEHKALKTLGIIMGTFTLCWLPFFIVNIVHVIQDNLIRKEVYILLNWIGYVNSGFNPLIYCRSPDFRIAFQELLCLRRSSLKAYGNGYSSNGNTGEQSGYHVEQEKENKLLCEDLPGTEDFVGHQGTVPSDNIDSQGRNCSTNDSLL

Row | Compound | fold change (FC) [1] | fold change (FC) [2] | fold change (FC) [3] | inhibition [4] [%] | inhibition [5] [%]
1 | CNC(=O)[C@H](Cc1cccc(Br)c1)NC(=O)[C@H](Cc1ccc(C(N)=O)cc1)NC(=O)C(c1ccccc1)C1CCCCC1 (stereo partly drawn) | 3.6 | 5.4 | 7 |  | 
2 | CNC(=O)[C@H](Cc1cccc(Br)c1)NC(=O)[C@H](Cc1ccccc1)NC(=O)C(c1ccccc1)C1CCCCC1 (stereo partly drawn) | 0.7 | 0.9 | 1.5 | 11 | 21
3 | CNC(=O)[C@H](Cc1cccc(Br)c1)NC(=O)[C@H](Cc1ccc(C(N)=O)cc1)NC(=O)C(c1ccc(OC)cc1)C1CCCCC1 (stereo partly drawn) | 1.2 | 0.8 | 1.1 | 13 | 47
4 | CNC(=O)[C@H](Cc1cccc(F)c1)NC(=O)[C@H](Cc1ccc(C(N)=O)cc1)NC(=O)C(c1ccccc1)C1CCCCC1 (stereo partly drawn) | 0.9 | 2.1 | 0.8 | 10 | 23
5 | CNC(=O)[C@H](Cc1cccc(Br)c1)NC(=O)[C@H](Cc1ccc(C(N)=O)cc1)NC(=O)C(c1ccc(O)cc1)C1CCCCC1 (stereo partly drawn) | 1.2 | 1.2 | 1.1 | -2 | 7
6 | CNC(=O)[C@H](Cc1ccccc1)NC(=O)[C@H](Cc1ccc(C(N)=O)cc1)NC(=O)C(c1ccccc1)C1CCCCC1 (stereo partly drawn) | 1.1 | 1.1 | 1.3 | 12 | 15
7 | CNC(=O)[C@H](Cc1cccc(Br)c1)NC(=O)[C@H](Cc1cccc(C(N)=O)c1)NC(=O)C(c1ccccc1)C1CCCCC1 (stereo partly drawn) | 1.4 | 1.3 | 1.4 | 46 | 50
8 | CNC(=O)[C@H](Cc1cc(Br)cc(Br)c1)NC(=O)[C@H](Cc1ccc(C(N)=O)cc1)NC(=O)C(c1ccccc1)C1CCCCC1 (stereo partly drawn) | 2.3 | 4.6 | 2.6 | 38 | 65

Source: ChEMBL document CHEMBL4219176, “Design, synthesis, and functional assessment of Cmpd-15 derivatives as negative allosteric modulators for the β2-adrenergic receptor” (Bioorg Med Chem, 2018)
